ChEMBL document CHEMBL1154009, “Identification, synthesis and SAR of amino substituted pyrido[3,2b]pyrazinones as potent and selective PDE5 inhibitors” (Bioorg Med Chem Lett, 2009)

What was measured:
[1] = Inhibition of PDE11
[2] = biological target: cGMP-specific 3',5'-cyclic phosphodiesterase (Homo sapiens, UniProt O76074); test: Inhibition of PDE5
[3] = Inhibition of PDE6
[4] = Selectivity ratio of IC50 for PDE6 to IC50 for PDE5
[5] = Aqueous solubility at pH 7.4; type: physicochemical; conditions: aqueous medium
[6] = Selectivity ratio of IC50 for PDE11 to IC50 for PDE5
[7] = Half life in Sprague-Dawley rat at 2 mg/kg, po and 2mg/kg, iv; type: ADME, organism-based; design: dose 2 mg/kg, route oral; conditions: in vivo
Outline: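 Sprague Dawley rats (n = 3) dosed IV at 2 mpk in 70% PEG400/20% 0.05 M citrate buffer/10% ethanol, pH 5.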

SMILES	IC50 [1] [nM]	IC50 [2] [nM]	IC50 [3] [nM]	Ratio IC50 [4]	solubility [5] [µM]	Ratio IC50 [6]	half-life [7] [h]
CN(C)C(=O)CNc1nc2ccc(-c3ccc(F)cc3)nc2n(CC2CCCCC2)c1=O	90.9	3.5	> 2000				
O=c1c(NCC2CCOCC2)nc2ccc(-c3ccc(F)cc3)nc2n1CC1CCCCC1	324	3	459	> 100			
COc1ccc(-c2ccc3nc(NCC(=O)N(C)C)c(=O)n(CC4CCCCC4)c3n2)cn1	7.7	0.3	72				
CCCOCCn1c(=O)c(NCCN2CCOCC2)nc2ccc(-c3c(C)noc3C)nc21	> 2000	36.5	1980				
Cc1noc(C)c1-c1ccc2nc(NCCN3CCOCC3)c(=O)n(CC3CCCCC3)c2n1	286	1	41.6				
O=c1c(NCC2CCOCC2)nc2ccc(-c3ccc(F)cc3)nc2n1Cc1cccnc1	474	2.5	375				
COc1ccc(Cn2c(=O)ccc3ccc(-c4ccncc4)cc32)cc1	41	25	150				
O=c1c(NCc2cccnc2)nc2ccc(-c3ccc(F)cc3)nc2n1CC1CCCCC1	558	13.4	871				
CCCOCCn1c(=O)c(NCC2CCOCC2)nc2ccc(-c3ccncc3)nc21	> 2000	33.9	1170				
CCCOCCn1c(=O)c(NCCN2CCOCC2)nc2ccc(-c3ccc(F)cc3)nc21	> 2000	33.3	1850				
O=c1c(NCC2CCOCC2)nc2ccc(-c3ccc(F)cc3)nc2n1Cc1ccccn1	970	20.3	920				
CC(C)Cn1c(=O)c(NCC2CCOCC2)nc2ccc(-c3ccc(F)cc3)nc21		224					
CCCOCCn1c(=O)c(NCCN2CCOCC2)nc2ccc(-c3ccc(OC)nc3)nc21	1540	2.4	317	> 100		> 600	3
Nc1nc2ccc(-c3ccc(F)cc3)nc2n(CC2CCCCC2)c1=O	145	28.5	114				
CCCOCCn1c(=O)c(NCC2CCOCC2)nc2ccc(-c3ccc(F)cc3)nc21	> 2000	22.4	> 2000				
CCCOCCn1c(=O)c(NCC2CCOCC2)nc2ccc(-c3ccc(OC)nc3)nc21	1230	2.3	350	> 100		> 600	
CCCOCCn1c(=O)c(NCC(=O)N(C)C)nc2ccc(-c3ccc(OC)nc3)nc21	1210	14.5	1190	> 100		> 600	
COc1ncc(-c2ccc3nc(NCC4CCOCC4)c(=O)n(CC4CCCCC4)c3n2)cn1	8.2	0.3	36.3				
O=c1c(NCCN2CCOCC2)nc2ccc(-c3ccc(F)c(F)c3)nc2n1CC1CCCCC1	213	1.6	195	> 100			

More lines, now with the values ahead:

IC50 [1] [nM]	IC50 [2] [nM]	IC50 [3] [nM]	Ratio IC50 [4]	solubility [5] [µM]	Ratio IC50 [6]	half-life [7] [h]	SMILES
> 2000	43	1160					CCCCCN1C(=O)CN(C)c2ncc(-c3ccc(F)c(F)c3)cc21
8.1	0.3	32					COc1ccc(-c2ccc3nc(NCC4CCOCC4)c(=O)n(CC4CCCCC4)c3n2)cn1
405	4.6	240	> 100				O=c1c(NCCN2CCOCC2)nc2ccc(-c3ccc(F)cc3)nc2n1CC1CCCCC1
> 2000	26.7	> 2000					CCCOCCn1c(=O)c(NCCN2CCOCC2)nc2ccc(-c3cnc(OC)nc3)nc21
36.5	0.9	33.5					O=c1c(NCC2CCOCC2)nc2ccc(-c3ccncc3)nc2n1CC1CCCCC1
1660	52.5	979					CC(C)OCCn1c(=O)c(NCCN2CCOCC2)nc2ccc(-c3ccc(F)c(F)c3)nc21
5.9	0.4	25.2		< 3			COc1ccc(-c2ccc3nc(NCCN4CCOCC4)c(=O)n(CC4CCCCC4)c3n2)cn1
345	1.3	10.1			100		COc1ccc(Cn2c(=O)c(NCCN3CCOCC3)nc3ccc(-c4ccc(F)cc4)nc32)cc1
	534						CCCOCCn1c(=O)c(NCCN2CCOCC2)nc2ccc(-c3ccc(=O)[nH]c3)nc21
	51	6					CCCn1ccc(=O)c2c(N)nc(-c3ccccc3)cc21
482	2	11.6			100		COc1ccc(Cn2c(=O)c(NCCN3CCOCC3)nc3ccc(-c4ccc(F)c(F)c4)nc32)cc1
79.2	2.9	112					O=c1c(NCC2CCOCC2)nc2ccc(-c3ccc(O)nc3)nc2n1CC1CCCCC1
390	2.7	910					O=c1c(NCC2CCOCC2)nc2ccc(-c3ccc(F)cc3)nc2n1Cc1cc(F)cc(F)c1
	149						CCOCCn1c(=O)c(NCC2CCOCC2)nc2ccc(-c3ccc(F)cc3)nc21
